Reference: ChEMBL document CHEMBL1132961 (J Med Chem, 2000)

Columns and labels:
[1] = Tested for maximum plasma concentration in mice; format: ADME, organism-based; details: mouse
Summary of the method: (§1)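 Mice dosed orally by gavage at 25 mg/kg. Vehicle was usually 20% 0.1 N NaOH/80% 0.5% methylcellulose, and in two cases 20% 0.1 N NaOH/80% PEG 400. Plasma Cmax and AUC measured; AUC not determined where Cmax was too low.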

[2] = Half-life period in rat; format: ADME, organism-based; details: in vivo
Summary of the method: (§2)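 Rats given 10 mg/kg orally in NaOH solution buffered to pH 7.4. Plasma Cmax, T1/2 and AUC determined.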

[3] = AUC value in mice; format: ADME, organism-based; details: mouse, plasma; summary of the method: as §1
[4] = AUC value in rat; format: ADME; details: plasma; summary of the method: as §2
[5] = Tested for maximum plasma concentration in rats; format: ADME, organism-based; details: rat; summary of the method: as §2
[6] = (§3) Concentration which elicits cytotoxicity in 50% of uninfected human lymphocyte derived CEM cells; format: cell-based, CCRF-CEM; details: uninfected CCRF-CEM cells, read-out: TC50 (the source's name)
Summary of the method: (§4)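 Cytotoxicity measured in uninfected human lymphocyte-derived CEM cells by XTT protocol.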

[7] = biological target: T1, Human immunodeficiency virus type 1 protease (Human immunodeficiency virus 1, UniProt Q72874); assay: Tested for binding affinity against HIV protease
[8] = system: Human immunodeficiency virus 1; assay: Effective concentration at which 50% of the HIV-IIIB-infected human lymphocyte-derived CEM cells protected from HIV-1 infection
[9] = (§5) Effective concentration required for antiviral activity against HIV-1 144-44 in PBMC cells; format: functional, cell-based; details: Homo sapiens
Summary of the method: (§6)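 PBMC cells infected with HIV-1 clinical isolates, using an XTT cytopathic assay similar to the CEM assay. EC50 read as protection from viral cytopathic effect.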

[10] = Effective concentration required for antiviral activity against HIV-1 RoJo in PBMC cells; format: functional, cell-based; details: Homo sapiens; summary of the method: as §6
[11] = Effective concentration required for antiviral activity against HIV-1 SLKA in PBMC cells; format: functional, cell-based; details: Homo sapiens; summary of the method: as §6
[12] = Effective concentration required for antiviral activity against HIV-1 TEKI in PBMC cells; format: functional, cell-based; details: Homo sapiens; summary of the method: as §6
[13] = Effective concentration required for antiviral activity against HIV-1 WeJo in PBMC cells; format: functional, cell-based; details: Homo sapiens; summary of the method: as §6
[14] = Tested for cytotoxic activity against HIV-1 144-44 in PBMC cells; format: cell-based; details: human, read-out: TC50 (the source's name)
[15] = biological target: T1, Human immunodeficiency virus type 1 protease; assay: Tested for binding affinity against protease
[16] = biological target: T1, Human immunodeficiency virus type 1 protease; assay: Activity of potent nonpeptidic inhibitor against protease
Summary of the method: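 Incubated with 40 µM His-Lys-Ala-Arg-Val-Leu-(p-NO₂-Phe)-Glu-Ala-Nle-Ser-NH₂ in 1.0% DMSO, pH 6.2 MES buffer (DTT, NaCl, EDTA, PEG 8000) for 60 min at 37 °C, then TFA quench. Substrate and product separated by reverse-phase HPLC, read at 220 nm. % control = conversion with inhibitor / conversion without × 100; IC50 derived.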

[17] = (§7) Effective concentration required for antiviral activity against HIV-1 1002-60 in PBMC cells; format: functional, cell-based; details: Homo sapiens; summary of the method: as §6
[18] = (§8) Effective concentration required for antiviral activity against HIV-1 1026-60 in PBMC cells; format: functional, cell-based; details: Homo sapiens; summary of the method: as §6
[19] = Tested for cytotoxic activity against HIV-1 1002-60 in PBMC cells; format: cell-based; details: human, read-out: TC50 (the source's name)
[20] = Tested for cytotoxic activity against HIV-1 1026-60 in PBMC cells; format: cell-based; details: human, read-out: TC50 (the source's name)
PBMC [21] = assay: as §7; format: functional, cell-based; details: Homo sapiens; summary of the method: as §6
PBMC [22] = assay: as §8; format: functional, cell-based; details: Homo sapiens; summary of the method: as §6
PBMC [23] = assay: as §5; format: functional, cell-based; details: Homo sapiens; summary of the method: as §6
CYP2C9 [24] = biological target: T2, CYP2C9 (Homo sapiens, UniProt P11712); assay: Residual activity of cytochrome P450 at 10 uM
T2 sequence (P11712 whole entry): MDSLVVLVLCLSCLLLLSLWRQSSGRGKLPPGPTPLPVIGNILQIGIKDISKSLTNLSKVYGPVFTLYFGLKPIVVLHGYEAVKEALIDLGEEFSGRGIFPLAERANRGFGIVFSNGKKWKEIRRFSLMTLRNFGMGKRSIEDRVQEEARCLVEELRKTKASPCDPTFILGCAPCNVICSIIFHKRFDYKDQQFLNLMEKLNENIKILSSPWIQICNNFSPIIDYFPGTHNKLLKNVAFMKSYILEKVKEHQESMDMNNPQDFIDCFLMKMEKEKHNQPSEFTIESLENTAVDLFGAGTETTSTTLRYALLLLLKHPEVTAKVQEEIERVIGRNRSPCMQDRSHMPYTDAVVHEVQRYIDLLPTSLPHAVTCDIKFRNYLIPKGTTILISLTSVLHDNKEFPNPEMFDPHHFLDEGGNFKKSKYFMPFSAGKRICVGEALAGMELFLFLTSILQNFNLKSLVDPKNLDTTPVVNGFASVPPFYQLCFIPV

CYP2D6 [25] = biological target: T3, CYP2D6 (Homo sapiens, UniProt P10635); assay: Residual activity of cytochrome P4502D6 at 1 uM
T3 sequence (P10635 whole entry): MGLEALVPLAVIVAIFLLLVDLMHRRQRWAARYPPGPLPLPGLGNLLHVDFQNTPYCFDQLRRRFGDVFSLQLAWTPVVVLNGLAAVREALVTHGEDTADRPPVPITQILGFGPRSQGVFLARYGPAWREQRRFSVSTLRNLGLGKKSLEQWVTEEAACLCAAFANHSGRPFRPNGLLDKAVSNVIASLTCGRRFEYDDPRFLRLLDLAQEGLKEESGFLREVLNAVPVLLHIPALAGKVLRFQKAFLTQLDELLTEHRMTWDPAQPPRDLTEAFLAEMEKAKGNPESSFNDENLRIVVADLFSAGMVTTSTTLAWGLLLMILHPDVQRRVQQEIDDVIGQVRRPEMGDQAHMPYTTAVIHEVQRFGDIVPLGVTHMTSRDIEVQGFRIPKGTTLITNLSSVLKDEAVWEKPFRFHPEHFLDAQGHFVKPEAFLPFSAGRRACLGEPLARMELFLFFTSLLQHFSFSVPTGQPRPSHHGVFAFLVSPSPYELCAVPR

CYP2C9 [26] = biological target: T2, CYP2C9; assay: Residual activity of cytochrome P450 2C9 at 1 uM
CYP2D6 [27] = biological target: T3, CYP2D6; assay: Residual activity of cytochrome P4502D6 at 10 uM
CYP2D6 [28] = biological target: T3, CYP2D6; assay: Residual activity of cytochrome P4502D6 at 100 uM
CYP2C9 [29] = biological target: T2, CYP2C9; assay: Residual activity of cytochrome P450 2C9 at 100 uM
CCRF-CEM = assay: as §3; format: cell-based; details: ccrf-cem, read-out: TC50 (the source's name); summary of the method: as §4
CYP3A4 [30] = biological target: T4, CYP3A4 (Homo sapiens, UniProt P08684); assay: Residual activity of cytochrome P4503A4 at 1 uM
T4 sequence (P08684 whole entry): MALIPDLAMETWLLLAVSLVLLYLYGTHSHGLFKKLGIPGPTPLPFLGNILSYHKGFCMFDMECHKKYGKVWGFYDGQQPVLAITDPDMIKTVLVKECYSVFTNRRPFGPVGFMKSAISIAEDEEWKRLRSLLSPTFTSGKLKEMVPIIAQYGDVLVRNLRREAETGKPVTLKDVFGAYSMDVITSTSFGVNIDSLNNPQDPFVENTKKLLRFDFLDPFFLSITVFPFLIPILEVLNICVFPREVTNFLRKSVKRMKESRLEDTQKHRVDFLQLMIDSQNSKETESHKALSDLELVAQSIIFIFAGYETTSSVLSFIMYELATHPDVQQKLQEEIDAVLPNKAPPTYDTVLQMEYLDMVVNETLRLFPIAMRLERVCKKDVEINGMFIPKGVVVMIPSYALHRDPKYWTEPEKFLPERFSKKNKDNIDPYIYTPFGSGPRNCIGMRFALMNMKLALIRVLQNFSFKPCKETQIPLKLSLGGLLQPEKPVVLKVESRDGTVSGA

CYP3A4 [31] = biological target: T4, CYP3A4; assay: Residual activity of cytochrome P4503A4 at 10 uM
CYP3A4 [32] = biological target: T4, CYP3A4; assay: Residual activity of cytochrome P4503A4 at 100 uM
[33] = Human immunodeficiency virus 1, CCRF-CEM
[34] = pooled result: one value given for 5 cell lines, strains, targets or settings

Row | SMILES | Cmax [1] | half-life [2] | AUC [3] | AUC [4] | Cmax [5] | Ki [7] | EC50 [8, 33] | EC50 [9] | EC50 [10] | EC50 [11] | EC50 [12] | EC50 [13] | CC50 [6] | CC50 [14, 34] | CC50 [19] | CC50 [20] | further results
1 | Cc1cc(SC2=C(O)OC(CCc3ccccc3)(C(C)C)CC2=O)c(C(C)(C)C)cc1NS(=O)(=O)c1ccc(C(F)(F)F)cc1 (stereo not drawn) | – | – | – | – | – | – | 700 nM | – | – | – | – | – | 24 µM | – | – | – | Ki [15]: 27 nM
2 | Cc1cc(SC2=C(O)OC(CCc3ccc(O)cc3)(C(C)C)CC2=O)c(C(C)(C)C)cc1NS(=O)(=O)c1ccccc1 (stereo not drawn) | – | – | – | – | – | 0.53 nM | 1400 nM | – | – | – | – | – | 74 µM | – | – | – | IC50 [16]: 1.8 nM
3 | CC(C)(C)NC(=O)[C@@H]1CN(Cc2cccnc2)CCN1C[C@@H](O)C[C@@H](Cc1ccccc1)C(=O)N[C@H]1c2ccccc2C[C@H]1O | – | – | – | – | – | – | – | – | – | – | – | – | – | – | > 100 µM | > 100 µM | EC50 (PBMC [21]): > 100 µM; EC50 (PBMC [22]): 16.6 µM; EC50 (PBMC [23]): 3000 nM; CC50 [14]: > 100 µM; residual activity at 10 µM (CYP2C9 [24]): 89%; residual activity at 1 µM (CYP2D6 [25]): 100%; residual activity at 1 µM (CYP2C9 [26]): 93%; residual activity at 10 µM (CYP2D6 [27]): 82%; residual activity at 100 µM (CYP2D6 [28]): 31%; residual activity at 100 µM (CYP2C9 [29]): 68%
4 | Cc1cc(SC2=C(O)O[C@](CCc3ccc(O)cc3)(C(C)C)CC2=O)c(C(C)(C)C)cc1N (stereo in doubt; 1R) | – | – | – | – | – | – | – | – | – | – | – | – | – | – | – | – | CC50 (CCRF-CEM): 215 µM; EC50 ([8]; ccrf-cem): 91000 nM
5 | Cc1cc(SC2=C(O)O[C@](CCc3ccc(O)cc3)(C(C)C)CC2=O)c(C(C)(C)C)cc1N (stereo in doubt; 1S) | – | – | 46300 ng·h/mL | – | – | – | – | 240 nM | 200 nM | 220 nM | 590 nM | 250 nM | 215 µM | > 100 µM | > 100 µM | > 100 µM | EC50 [17]: 740 nM; EC50 [18]: 310 nM; residual activity at 10 µM (CYP2C9 [24]): 75.5%; residual activity at 1 µM (CYP2D6 [25]): 105%; residual activity at 1 µM (CYP3A4 [30]): 103%; residual activity at 1 µM (CYP2C9 [26]): 93.2%; residual activity at 10 µM (CYP2D6 [27]): 95%; residual activity at 10 µM (CYP3A4 [31]): 96.8%; residual activity at 100 µM (CYP2D6 [28]): 56.7%; residual activity at 100 µM (CYP3A4 [32]): 41.1%; residual activity at 100 µM (CYP2C9 [29]): 21.6%; EC50 ([8]; ccrf-cem): 490 nM

More lines, main results first:

Row | Cmax [1] | half-life [2] | AUC [3] | AUC [4] | Cmax [5] | Ki [7] | EC50 [8, 33] | EC50 [9] | EC50 [10] | EC50 [11] | EC50 [12] | EC50 [13] | SMILES | CC50 [6] | CC50 [14, 34] | CC50 [19] | CC50 [20] | further results
6 | 6.54 µM | 56.4 min | 5400 ng·h/mL | 5390 ng·h/mL | 6.54 µM | 0.03 nM | 530 nM | – | – | – | – | – | Cc1cc(SC2=C(O)O[C@](CCc3ccc(O)cc3)(C(C)C)CC2=O)c(C(C)(C)C)cc1OS(C)(=O)=O | 80 µM | – | – | – | –
7 | 9.2 µM | 138 min | 22000 ng·h/mL | 6700 ng·h/mL | 3.5 µM | 0.31 nM | 450 nM | – | – | – | – | – | Cc1cc(SC2=C(O)O[C@](CCc3ccccc3)(C(C)C)CC2=O)c(C(C)(C)C)cc1NS(=O)(=O)c1ccc(C(F)(F)F)cn1 | 65 µM | – | – | – | –
8 | 10.3 µM | 342 min | – | 10000 ng·h/mL | 3.96 µM | 0.2 nM | 220 nM | 580 nM | 120 nM | 120 nM | 100 nM | 110 nM | Cc1cc(SC2=C(O)O[C@](CCc3ccccc3)(C(C)C)CC2=O)c(C(C)(C)C)cc1NS(=O)(=O)c1ccc(C#N)cc1 | 31 µM | 55.6 µM | – | – | –
9 | – | – | – | – | – | 1.04 nM | 600 nM | 260 nM | 680 nM | 710 nM | 810 nM | 690 nM | Cc1cc(SC2=C(O)OC(CCc3ccccc3)(C(C)C)CC2=O)c(C(C)(C)C)cc1NS(=O)(=O)c1ccc(C(F)(F)F)cn1 (stereo not drawn) | 66 µM | > 100 µM | > 100 µM | > 100 µM | EC50 [17]: 610 nM; EC50 [18]: 270 nM
10 | 0.62 µM | – | – | – | – | – | 800 nM | – | – | – | – | – | CCNS(=O)(=O)Oc1cc(C(C)(C)C)c(SC2=C(O)OC(CCc3ccccc3)(C(C)C)CC2=O)cc1C (stereo not drawn) | 67 µM | – | – | – | –
